Measured values as given in ChEMBL document CHEMBL1157044, “Synthesis, biological and medicinal significance of S-glycosido-thieno[2,3-d]-pyrimidines as new anti-inflammatory and analgesic agents” (Eur J Med Chem, 2010).

Assays:
Mus musculus [1] = experiment: Analgesic activity in Swiss albino mouse assessed as p-benzoquinone-induced writhing at 100 mg/kg, po administered 60 mins before benzoquinone challenge; type: functional
Summary of the method: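 Mice fasted overnight with water allowed, dosed by gavage with suspension in 0.5% carboxymethyl cellulose; vehicle controls. 60 min later, i.p. 0.1 mL/10 g of 2.5% (v/v) p-benzoquinone in distilled water. Writhes counted individually for 15 min starting 5 min post-injection; % change from vehicle writhing controls, mean ± SEM, two-tailed t-test. Aspirin reference.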

Mus musculus [2] = experiment: Antiinflammatory activity in Swiss albino mouse assessed as inhibition of carrageenan-induced paw edema at 100 mg/kg, po administered 60 mins before carrageenan challenge measured after 90 mins; type: functional
Summary of the method: (§1)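 Mice fasted overnight, gavaged with suspension in 0.5% carboxymethyl cellulose or vehicle. 60 min later, 0.5 mg/25 µL carrageenan in 154 mM saline injected subplantar into right hind paw, saline into left. Right-minus-left footpad thickness by dial gauge every 90 min over 6 h; % inhibition versus control, mean ± SEM, two-tailed t-test. Indometacin reference.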

Mus musculus [3] = experiment: Antiinflammatory activity in Swiss albino mouse assessed as inhibition of carrageenan-induced paw edema at 100 mg/kg, po administered 60 mins before carrageenan challenge measured after 360 mins; type: functional; summary of the method: as §1
Mus musculus [4] = experiment: Antiinflammatory activity in Swiss albino mouse assessed as inhibition of carrageenan-induced paw edema at 100 mg/kg, po administered 60 mins before carrageenan challenge measured after 270 mins; type: functional; summary of the method: as §1
Mus musculus [5] = experiment: Toxicity in Swiss albino mouse assessed as gastric ulceration at 100 mg/kg, po; type: organism-based, Stomach; parameters: dose 100 mg/kg, route oral; details: in vivo
Summary of the method: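 Mice fasted the day before (water allowed), given 100 mg/kg orally by gavage as suspension in 0.5% carboxymethyl cellulose; vehicle controls. Carrageenan paw oedema followed over 6 h. Immediately after last paw measurement, animals sacrificed under ether anaesthesia, stomachs removed and examined under dissecting microscope; stomach with one or more ulcers scored positive; expressed as ulcerated/total (n=6 per group).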

Mus musculus [6] = experiment: Antiinflammatory activity in Swiss albino mouse assessed as inhibition of carrageenan-induced paw edema at 100 mg/kg, po administered 60 mins before carrageenan challenge measured after 180 mins; type: functional; summary of the method: as §1

Structure (SMILES)	inhibition in vivo at 100 mg/kg (Mus musculus [1]) [%]	inhibition in vivo at 100 mg/kg (Mus musculus [2]) [%]	inhibition in vivo at 100 mg/kg (Mus musculus [3]) [%]	inhibition in vivo at 100 mg/kg (Mus musculus [4]) [%]	Activity (Mus musculus [5])	inhibition in vivo at 100 mg/kg (Mus musculus [6]) [%]
CC(=O)c1sc2nc(S[C@@H]3O[C@H](CO)[C@@H](O)[C@@H]3O)n(N)c(=O)c2c1C	48.8	28.5	35.6	28.6	Non-toxic	29.8
CC(=O)c1sc2[nH]c(=S)n(N)c(=O)c2c1C	35.7	6.1	8.5	8.3	Non-toxic	7.8
CCOC(=O)c1sc2c(c1C)C(=O)N(N)C(S[C@@H]1O[C@H](CO)[C@@H](O)[C@H](O)[C@H]1O)N2 (stereo partly drawn)	51	29.7	34.4	33.9	–	31.2
CCOC(=O)c1sc2nc(S[C@@H]3O[C@H](CO)[C@H](O)[C@H](O)[C@H]3O)n(N)c(=O)c2c1C	–	–	–	–	Non-toxic	–
CC(=O)c1sc2c(c1C)C(=O)N(N)C(S[C@@H]1O[C@H](CO)[C@H](O)[C@H](O)[C@H]1O)N2 (stereo partly drawn)	35.7	14.4	20.7	17.5	–	16.6
CC(=O)OC[C@H]1O[C@@H](Sc2nc3sc(C(C)=O)c(C)c3c(=O)n2N)[C@@H](OC(C)=O)[C@@H]1OC(C)=O	48.8	28.5	35.6	28.6	Non-toxic	29.8
CCOC(=O)c1sc2nc(S[C@@H]3O[C@H](COC(C)=O)[C@@H](OC(C)=O)[C@H](OC(C)=O)[C@H]3OC(C)=O)n(N)c(=O)c2c1C	37.9	13.2	22.3	20.3	–	14.7
CC(=O)OC[C@H]1O[C@@H](Sc2nc3sc(C(C)=O)c(C)c3c(=O)n2N)[C@H](OC(C)=O)[C@@H](OC(C)=O)[C@@H]1OC(C)=O	45.4	25.7	34.2	29.9	Non-toxic	23.9
CC(=O)OC[C@H]1O[C@@H](Sc2nc3sc(C(C)=O)c(C)c3c(=O)n2N)[C@H](OC(C)=O)[C@@H](OC(C)=O)[C@H]1OC(C)=O	13.8	14.9	13.1	10.5	–	7.8
CCOC(=O)c1sc2nc(S[C@@H]3O[C@H](CO)[C@@H](O)[C@@H]3O)n(N)c(=O)c2c1C	53.3	32.1	38.9	35.9	Non-toxic	35.6
CCOC(=O)c1sc2nc(S[C@@H]3O[C@H](COC(C)=O)[C@@H](OC(C)=O)[C@@H]3OC(C)=O)n(N)c(=O)c2c1C	53.3	32.1	38.9	35.9	Non-toxic	35.6
CCOC(=O)c1sc2[nH]c(=S)n(N)c(=O)c2c1C	23.9	1.2	8.5	8.3	Non-toxic	6.1
CC(=O)Oc1ccccc1C(=O)O [ASPIRIN]	51.9	–	–	–	–	–
COc1ccc2c(c1)c(CC(=O)O)c(C)n2C(=O)c1ccc(Cl)cc1 [INDOMETHACIN]	–	29.5	42.7	41.9	–	30.6
